{"data": "Published values from different studies", "PTGER4": "Prostaglandin E2 receptor EP4 subtype (PTGER4, Homo sapiens, UniProt P35408)", "CDK7 with cyclin H": "Cyclin-dependent kinase 7, with cyclin H (CDK7, Homo sapiens, UniProt P50613)", "Calcitonin-gene-related peptide receptor, CALCRL/RAMP1": "Calcitonin-gene-related peptide receptor, CALCRL/RAMP1 (Homo sapiens, UniProt O60894+Q16602)", "HTR1B": "5-hydroxytryptamine receptor 1B (HTR1B, Homo sapiens, UniProt P28222)", "note": "Compare with care: the assays were run in different laboratories."}
{"SMILES": "CCN(CC)c1ccc(C2Nc3ccc(C(=O)c4ccccc4)cc3NC3=C2C(=O)CC(C)(C)C3)cc1 (centres unmarked)", "target": "PTGER4", "test": "ligand displacement, radioligand", "conditions": "10 µM", "inhibition": "7%"}
{"SMILES": "CO[C@H]1/C=C/O[C@@]2(C)Oc3c(C)c(O)c4c(O)c(c(/C=N/N5CCN(C)CC5)c(O)c4c3C2=O)NC(=O)/C(C)=C\\C=C\\[C@H](C)[C@H](O)[C@@H](C)[C@@H](O)[C@@H](C)[C@H](OC(C)=O)[C@@H]1C", "target": "CDK7 with cyclin H", "test": "enzyme activity, inhibitor, ADP detection", "conditions": "10 µM", "inhibition": "23.1%"}
{"SMILES": "O=C(c1ccc(F)cc1)N(Cc1ccccc1)C1CCCCC1", "target": "PTGER4", "test": "cell-free assay", "conditions": "10 µM", "inhibition": "6%"}
{"SMILES": "CCN(CC)c1ccc(C2=NNC(=O)CC2C)cc1[N+](=O)[O-] (centres unmarked)", "target": "3',5'-cyclic-AMP phosphodiesterase 4D (PDE4D, Homo sapiens, UniProt Q08499)", "test": "enzyme activity, inhibitor", "conditions": "0.1 µM", "inhibition": "20%"}
{"SMILES": "CS(=O)(=O)Nc1cccc(-c2csc(NC(=O)CSc3nc4nccnc4c(=O)n3CCc3ccccc3)n2)c1", "target": "Phosphatidylinositol 4-phosphate 5-kinase type-1 beta (PIP5K1B, Homo sapiens, UniProt O14986)", "test": "enzyme activity, inhibitor", "conditions": "10 µM", "inhibition": "3%"}
{"SMILES": "O=C(c1ccc(Cl)cc1)N(Cc1ccccc1)C1CCCCC1", "target": "Calcitonin-gene-related peptide receptor, CALCRL/RAMP1", "test": "cell-free assay", "conditions": "10 µM", "inhibition": "-20.2%"}
{"SMILES": "CN(C)C1CCN(CC#Cc2nn(C3CCCC3)c3nc(NCc4ccccc4)ncc23)C1 (centres unmarked)", "target": "Mitogen-activated protein kinase 1 (MAPK1, Homo sapiens, UniProt P28482)", "test": "enzyme activity, inhibitor, FRET", "conditions": "0.1 µM", "inhibition": "2%"}
{"SMILES": "CC/C(=C(/CC)c1ccc(O)cc1)c1ccc(O)cc1", "target": "CDK7 with cyclin H", "test": "enzyme activity, inhibitor, ADP detection", "conditions": "10 µM", "inhibition": "14.7%"}
{"SMILES": "CCN(c1cc(C#CCN2CCOCC2)cc(C(=O)NCc2c(C)cc(C)[nH]c2=O)c1C)[C@H]1CC[C@H](N(C)CCOC)CC1", "target": "Histone-lysine N-methyltransferase EHMT2 (EHMT2, Homo sapiens, UniProt Q96KQ7)", "test": "enzyme activity, inhibitor", "conditions": "1 µM", "inhibition": "7%"}
{"SMILES": "CC(/C=C/C=C(\\C)C(=O)O)=C\\C=C\\C=C(C)\\C=C\\C=C(/C)C(=O)O", "target": "CDK7 with cyclin H", "test": "enzyme activity, inhibitor, ADP detection", "conditions": "10 µM", "inhibition": "38.3%"}
{"SMILES": "Cc1ccc(CNC(=O)[C@H](CCc2ccccc2)NC(=O)[C@H](CCc2ccccc2)NC(=O)[C@H](CCc2ccccc2)NC(=O)c2cnc(C)cn2)cc1", "target": "Calpain-1 catalytic subunit (CAPN1, Homo sapiens, UniProt P07384)", "test": "enzyme activity, inhibitor", "conditions": "100 µM", "inhibition": "-9%"}
{"SMILES": "CCCNc1nc2ccccc2n1Cc1ccc(Cl)cc1", "target": "HTR1B", "test": "ligand displacement, radioligand", "conditions": "10 µM", "inhibition": "-13.2%"}
{"SMILES": "CCN(Cc1ccccc1C(F)(F)F)C(=O)C1CCN(S(=O)(=O)c2ccc3[nH]ncc3c2)CC1", "target": "PTGER4", "test": "ligand displacement, radioligand", "conditions": "10 µM", "inhibition": "33%"}
{"SMILES": "C=C(C)[C@@H](CC=C(C)C)C[C@@]12C[C@@H](CC=C(C)C)C(C)(C)[C@@](CC=C(C)C)(C(=O)C(C(=O)c3ccc(O)c(O)c3)=C1O)C2=O", "target": "CDK7 with cyclin H", "test": "enzyme activity, inhibitor, ADP detection", "conditions": "10 µM", "inhibition": "25.8%"}
{"SMILES": "COc1cc(NC(C)=O)c(Cl)cc1C(=O)Nc1nccs1", "target": "Calcitonin-gene-related peptide receptor, CALCRL/RAMP1", "test": "cell-free assay", "conditions": "10 µM", "inhibition": "-1.3%"}
{"SMILES": "C=C1CC[C@@H]2[C@](C)(CO)[C@H](O)CC[C@@]2(C)[C@@H]1C/C=C1/C(=O)OC[C@H]1O", "target": "CDK7 with cyclin H", "test": "enzyme activity, inhibitor, ADP detection", "conditions": "10 µM", "inhibition": "34.6%"}
{"SMILES": "Oc1cccc(Nc2nc(-c3ccc(F)cc3F)cs2)c1", "target": "HTR1B", "test": "ligand displacement, radioligand", "conditions": "10 µM", "inhibition": "-7.1%"}
